Variants at the floor of the assay were thinned out.
B1: tRNA (parent)
chain: GUUCCGUUGGCGUAAUGGUAACGCGUCUCCCUCCUAAGGAGAAGACUGCGGGUUCGAGUCCCGUACGGAACG

Variants of: B1
Test: yeast fitness relative to wild type (ratio to wild type); higher = fitter; tRNA-Arg(CCU), competitive growth, 37 C, YPD
Method in brief: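 Start and end populations of a pooled competition were compared by 100-nucleotide paired-end sequencing of gene amplicons. The Saccharomyces cerevisiae strains carried tRNA-Arg(CCU) gene variants at the native genomic locus, synthesised with a 3% per-site mutation rate at 69 sites, and competed in YPD at 37°C for 24 hours in six parallel replicates. Darwinian fitness relative to wild type was based on the change in genotype frequencies. Genotypes required ≥ 100 starting reads, and estimates < 0.5 were set to 0.5.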

Variant	yeast fitness
GUUCCGUUGGCGUAAUGGUAACGCGUCUCCCUCCUAACGUGGAGACUGCGAGUUCGAGUUCCGUACGAAACG [G38C A40U A42G G51A C60U G68A]	≤ 0.5
GUUCCGUUGGCGUAAUGGUAACGCGUCUCCCUCCUAAAGAGAAGACUGCAGGUUCGAGUCCCGUACGGAACG [G38A G50A]	0.859
GUUCCGUUGGCGUAAUGGUAACGCGUCUCCCUCCUAAAGAGAAGACUGCCGGUUCGAGUCCCGUACGGAACG [G38A G50C]	0.746
GUUCCGUUGGCGUAAUGGUAACGCGUCUCCCUCCUAAAGAGAAGACCGCGGGUUCGAGUCCCGUAUGGAACG [G38A U47C C66U]	0.555
GUUCCGUUGGCGUAAUGGUAACGCGUCUCCCUCCUAACGUGAAGACUGCGAGUUCGAGUUCCGUACGAAACG [G38C A40U G51A C60U G68A]	≤ 0.5
GUUCCGUUGGCGUAAUGGUAACGCGUCUCCCUCCUAACGAGACGACUGCGCGUUCCAGUCCCGUACGGAACG [G38C A43C G51C G56C]	≤ 0.5
GUUCCGUUGGCGUAAUGGUAACGCGUCUCCCUCCUAACGAGGAGACUGCGGGUUCGAGUCCCGUACGGAACG [G38C A42G]	0.655
GUUCCGUUGGCGUAAUGGUAACGCGUCUCCCUCCUAACGAGCAGACUGCGGGUUCGAGUCCCGUACGGAACG [G38C A42C]	0.595
GUUCCGUUGGCGUAAUGGUAACGCGUCUCCCUCCUAAAGAGAAGACUAGGGGUUCGAGUCCCGUACGGUACG [G38A G48A C49G A69U]	≤ 0.5
GUUCCGUUGGCGUAAUGGUAACGCGUCUCCCUCCUAACGCGAAGACUGCGGGCUCGAGUCCCGUACGGAACG [G38C A40C U53C]	0.639
GUUCCGUUGGCGUAAUGGUAACGCGUCUCCCUCCUAAAGAGAAGACCGCGGGUUCGAGUCCUGUACGGAACG [G38A U47C C62U]	0.539
GUUCCGUUGGCGUAAUGGUAACGCGUCUCCCUCCUAACGUGAAGACUACGGGUUCGAGUCCCGUAUGGAACG [G38C A40U G48A C66U]	0.556
GUUCCGUUGGCGUAAUGGUAACGCGUCUCCCUCCUAACGAGGAGACUGCGGGUUCGAGUCCUGUACGGAACG [G38C A42G C62U]	≤ 0.5
GUUCCGUUGGCGUAAUGGUAACGCGUCUCCCUCCUAACGUGAAGACUGCGGGUUCGAGUCCCGUACGGAACG [G38C A40U]	0.639
GUUCCGUUGGCGUAAUGGUAACGCGUCUCCCUCCUAAAGAGAAGACUGCGGCUUCGAGUCCUGUACGGAACG [G38A G52C C62U]	0.595
GUUCCGUUGGCGUAAUGGUAACGCGUCUCCCUCCUAACGAGAGGACUGGGAGUUCGAGUUCCGUACGGAACG [G38C A43G C49G G51A C60U]	≤ 0.5
GUUCCGUUGGCGUAAUGGUAACGCGUCUCCCUCCUAAAGAGAAGACGGCGGGUUCGAGUCCCGUACGGAACG [G38A U47G]	0.574
GUUCCGUUGGCGUAAUGGUAACGCGUCUCCCUCCUAAAGAGAAGACUAGGGGUUCGAGUCCCGUACGGAACG [G38A G48A C49G]	0.525
GUUCCGUUGGCGUAAUGGUAACGCGUCUCCCUCCUAAAGAGAAGACUACGGGUUCGAGUCCCGUGCGGAACG [G38A G48A A65G]	0.559

Variant	yeast fitness
GUUCCGUUGGCGUAAUGGUAACGCGUCUCCCUCCUAACGUGAAGACUGCGGGUUCGAGUCCCGUACAGAACG [G38C A40U G67A]	≤ 0.5
GUUCCGUUGGCGUAAUGGUAACGCGUCUCCCUCCUAAAGAGAAGACCGCGGGUUCAAGUCCCGUACGGAACG [G38A U47C G56A]	0.673
GUUCCGUUGGCGUAAUGGUAACGCGUCUCCCUCCUAAAGAGAAGACUGCGGGUUCGAGUCCCGAACGGAACG [G38A U64A]	0.765
GUUCCGUUGGCGUAAUGGUAACGCGUCUCCCUCCUAAAGAGAAGACUACAGGUUCGAGUCCCGUACGGAACG [G38A G48A G50A]	≤ 0.5
GUUCCGUUGGCGUAAUGGUAACGCGUCUCCCUCCUAAAGAGAAGACUGCGGGUUCGAGUCCCAUACGGAACG [G38A G63A]	0.897
GUUCCGUUGGCGUAAUGGUAACGCGUCUCCCUCCUAACGAGGAGACUGCGGGUUCGAGUCCCGGACGGAACG [G38C A42G U64G]	0.781
GUUCCGUUGGCGUAAUGGUAACGCGUCUCCCUCCUAACGAGACGACUGCGGGUUCGAGUCCCGUACGGAACG [G38C A43C]	1.12
GUUCCGUUGGCGUAAUGGUAACGCGUCUCCCUCCUAACGAGAGGACUGCGGGUUCGAGUCCCGUACGGAACG [G38C A43G]	0.643
GUUCCGUUGGCGUAAUGGUAACGCGUCUCCCUCCUAAAGAGAAGACUGCGGGUUCGAGUCCCGUACCGAACG [G38A G67C]	0.776
GUUCCGUUGGCGUAAUGGUAACGCGUCUCCCUCCUAAAGAGAAGACUGCGGGUUCGAGUCCCGUACUGAACG [G38A G67U]	0.803
GUUCCGUUGGCGUAAUGGUAACGCGUCUCCCUCCUAAAGAGAAGACUGCGGCUUCAAGUCCCGUACGGAACG [G38A G52C G56A]	0.609
GUUCCGUUGGCGUAAUGGUAACGCGUCUCCCUCCUAAAGAGAAGACCACGGGUUCGAGUCCCGUACGGAACG [G38A U47C G48A]	0.542
GUUCCGUUGGCGUAAUGGUAACGCGUCUCCCUCCUAAAGAGAAGACUGCGGGCUCGAGUCCCGUACGGAACG [G38A U53C]	0.799
GUUCCGUUGGCGUAAUGGUAACGCGUCUCCCUCCUAAAGAGAAGACUGCGGGAUCGAGUCCCGUACGGAACG [G38A U53A]	0.587
GUUCCGUUGGCGUAAUGGUAACGCGUCUCCCUCCUAAAGAGAAGACUGCGGGAUCGAGUCCCGUAUGGAACG [G38A U53A C66U]	≤ 0.5
GUUCCGUUGGCGUAAUGGUAACGCGUCUCCCUCCUAACGAGAGGACUGGGAGUUCGAGUCCCGUACGGAACG [G38C A43G C49G G51A]	≤ 0.5
GUUCCGUUGGCGUAAUGGUAACGCGUCUCCCUCCUAACGAGCAGACUGAGGGUUCGAGUCCCGUACGGAACG [G38C A42C C49A]	≤ 0.5
GUUCCGUUGGCGUAAUGGUAACGCGUCUCCCUCCUAAAGAGAAGACUAGGGGUUCGAGUCCCGUACGGAUCG [G38A G48A C49G A70U]	≤ 0.5
GUUCCGUUGGCGUAAUGGUAACGCGUCUCCCUCCUAACGUGAAGACUGCGAGUUCGAGUUCCGUACGGAACG [G38C A40U G51A C60U]	0.725

From the RNAGym collection of RNA variant scans (doi:10.1126/science.aae0568)
